Measured values published in ChEMBL document CHEMBL1921730, “The anti-malarial activity of bivalent imidazolium salts” (Bioorg Med Chem, 2011).
The source made the active and inactive calls. The calls are words filed in the database; no cut-off is given here.

Assays:
Plasmodium falciparum [1] = experiment: Antiplasmodial activity against Plasmodium falciparum assessed as inhibition of parasite LDH activity after 72 hrs; type: functional, organism-based
Summary of the method: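 P. falciparum ItG grown in O+ human erythrocytes in RPMI-1640 with 10% human serum and 50 µM hypoxanthine. DMSO stocks (10 mg/mL) diluted two-fold serially; culture at 2% hematocrit and 2% parasitemia incubated 72 h at 37 °C under 95% N₂/3% CO₂/2% O₂. pLDH assay read at 595 nm after 1 h; IC50 by non-linear regression, mean ± SEM, n = 4; chloroquine positive control.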

CHO = experiment: Cytotoxicity against CHO cells after 48 hrs by MTT assay; type: cell-based; conditions: Cricetulus griseus
Summary of the method: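 CHO cells grown in RPMI-1640 with 10% fetal calf serum, 25 mM HEPES and gentamicin, to 50% confluency, then given two-fold gradients from 10 mg/mL DMSO stocks; DMSO-only control. After 48 h, MTT (10 mg/mL) was added for 30 min, then DMSO; absorbance read at 650 nm. IC50 by non-linear regression of sigmoidal dose-response curves; four determinations, mean ± SEM.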

[2] = Ratio of IC50 for CHO cells to IC50 for Plasmodium falciparum
Plasmodium berghei [3] = experiment: Antiplasmodial activity against Plasmodium berghei […] by SYBR green 1 assay; type: functional, organism-based
Summary of the method: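 P. berghei blood from an infected mouse (5% parasitemia) obtained by cardiac puncture and washed 3 times in RPMI. Plated at 2% hematocrit in a two-fold compound gradient. Wells agitated at 24 h to release merozoites, then incubated a further 24 h. SYBR-Green I fluorescence read-out; IC50 from four independent determinations, mean ± SEM.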

Plasmodium falciparum [4] = experiment: Antiplasmodial activity against Plasmodium falciparum assessed as inhibition of merozoite invasion of RBCs at 20 uM after 48 hrs by SYBR green 1 fluorescence-based flow cytometry; type: functional, organism-based
Summary of the method: (§1)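 Sorbitol-synchronized ring-stage P. falciparum set to 5% parasitemia and 0.5% hematocrit, then treated for 48 h. An equal volume of RPMI-1640 with 0.2 µL/mL stock SYBR-Green was added for 1 h in the dark before flow cytometry (~200,000 events). Quadrant counts of parasitized, non-parasitized and small DNA-containing events were taken relative to total erythrocytes.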

Plasmodium falciparum [5] = experiment: Antiplasmodial activity against Plasmodium falciparum assessed as inhibition of parasite adherence to RBCs at 20 uM after 48 hrs by microscopic analysis; type: functional, organism-based
Plasmodium falciparum [6] = experiment: Antiplasmodial activity against Plasmodium falciparum 3D7 assessed as reduction in parasitemia measured between day 1 and day 2 relative to control; type: functional, organism-based
Summary of the method: (§2)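 P. falciparum 3D7 cultures synchronized at mature stage on Percoll one day before the start. Set to 1% hematocrit and 2% parasitemia, treated with 40 nM or 83 nM compound, and sampled every 24 h for 4 days. Parasitemia counted on Giemsa-stained smears. Controls: uninfected RBCs, untreated cultures, sulfated β-cyclodextrin sodium salt and chloroquine.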

Plasmodium falciparum [7] = experiment: Antiplasmodial activity against Plasmodium falciparum assessed as inhibition of merozoite invasion of RBCs at 1 uM after 48 hrs by SYBR green 1 fluorescence-based flow cytometry; type: functional, organism-based; summary of the method: as §1
Plasmodium falciparum [8] = experiment: Antiplasmodial activity against Plasmodium falciparum 3D7 assessed as reduction in parasitemia at 40 nM measured between day 1 and day 2 relative to control; type: functional, organism-based; summary of the method: as §2
Plasmodium falciparum [9] = experiment: Antiplasmodial activity against Plasmodium falciparum 3D7 assessed as reduction in parasitemia at 83 nM measured between day 1 and day 2 relative to control; type: functional, organism-based; summary of the method: as §2
Plasmodium berghei [10] = experiment: Antiplasmodial activity against Plasmodium berghei infected in BALB/c mouse assessed as delay in onset of parasitemia at 75 ug/day infused once daily for 3 days by Giemsa staining relative to control; type: functional, organism-based
Summary of the method: (§3)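 Female Balb/c mice, 6–8 weeks old, infected with 10⁶ P. berghei on Day 0 and followed by Giemsa-stained blood films until parasites appeared. Then infused once daily for three days with 0.5 mL RPMI-1640 or compound in RPMI-1640; vehicle control 1% (v/v) DMSO in RPMI-1640; chloroquine 15 mg/kg/day as positive control. Parasitemia by Giemsa films; five mice per group.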

Plasmodium berghei [11] = experiment: Antiplasmodial activity against Plasmodium berghei infected in BALB/c mouse assessed as delay in onset of parasitemia infused once daily for 3 days by Giemsa staining relative to control
Plasmodium berghei [12] = experiment: Antiplasmodial activity against Plasmodium berghei infected in BALB/c mouse assessed as reduction in parasitemia at 15 mg/kg infused once daily for 4 days measured after 4 days by YOYO-1 staining based flow cytometry relative to control; set-up: scale not given: the % may be the effect or the level left
Plasmodium falciparum [13] = experiment: Antiplasmodial activity against Plasmodium falciparum assessed as inhibition of merozoite invasion of RBCs at 0.2 mg/ml after 48 hrs by SYBR green 1 fluorescence-based flow cytometry; type: functional, organism-based; summary of the method: as §1
Plasmodium berghei [14] = experiment: Antiplasmodial activity against Plasmodium berghei infected in BALB/c mouse assessed as delay in onset of parasitemia at 60 ug/day infused once daily for 3 days by Giemsa staining relative to control; type: functional, organism-based; summary of the method: as §3

Row | Compound | IC50 (Plasmodium falciparum [1]) | IC50 (CHO) | Ratio IC50 [2] | also measured
1 | Cl.Cl.c1cn(CCCCn2ccnc2)cn1 | 1070 µM | 1900 µM | 1.8 | –
2 | CCC[n+]1ccn(CCCCCCCCCCCCn2cc[n+](CCC)c2)c1.[I-].[I-] | 0.0008 µM | 78 µM | 97500 | –
3 | Cl.Cl.c1cn(CCCOc2ccc(OCCCn3ccnc3)cc2)cn1 | 4.9 µM | 50 µM | 10 | –
4 | c1cn(CCCCCCCCCCCCCCCCCCn2ccnc2)cn1 | 0.4 µM | 1.2 µM | 3 | –
5 | Cl.Cl.c1cn(CCCCCCCCCCCCCCn2ccnc2)cn1 | 1.6 µM | 4.4 µM | 2.8 | –
6 | C[n+]1ccn(CCCCCCCCCCCCCCCn2cc[n+](C)c2)c1.[I-].[I-] | 0.002 µM | 1.2 µM | 600 | –
7 | CC[n+]1ccn(CCCCCCCCCCCCn2cc[n+](CC)c2)c1.[I-].[I-] | 0.012 µM | 34 µM | 2833 | IC50 (Plasmodium berghei [3]): 120 nM
8 | C[n+]1ccn(CCCCCCCCCCn2cc[n+](C)c2)c1.[I-].[I-] | 0.082 µM | 57 µM | 695 | –
9 | C[n+]1ccn(CCCCCCn2cc[n+](C)c2)c1.[I-].[I-] | 2.6 µM | – | 56 | –
10 | C[n+]1ccn(CCCCCCCCCCCCn2cc[n+](C)c2)c1.[I-].[I-] | 0.006 µM | 26 µM | 4333 | inhibition (Plasmodium falciparum [4]): inactive; inhibition (Plasmodium falciparum [5]): Active
11 | c1cn(CCCCCCCCCCCCCCCCCCCCn2ccnc2)cn1 | 2.5 µM | 8 µM | 3.2 | –
12 | c1cn(Cc2ccc(-c3ccc(Cn4ccnc4)cc3)cc2)cn1 | 1.7 µM | 65 µM | 38 | –
13 | C[n+]1ccn(-c2ccc(-c3ccc(-n4cc[n+](C)c4)cc3)cc2)c1.[I-].[I-] | 0.009 µM | 9 µM | 1000 | –
14 | Cl.Cl.c1ncn(CCCCCCCCCCCCn2cncn2)n1 | 19 µM | 11.7 µM | 0.6 | –
15 | C[n+]1ccn(CCCCCCCCCCCCCCCCCCCCn2cc[n+](C)c2)c1.[I-].[I-] | 0.0021 µM | 1.4 µM | 667 | –
16 | C[n+]1ccn(CCCOc2ccc(OCCCn3cc[n+](C)c3)cc2)c1.[I-].[I-] | 0.045 µM | – | 2511 | IC50 (Plasmodium berghei [3]): 46 nM
17 | C[n+]1ccn(CCCCCCCCCCCn2cc[n+](C)c2)c1.[I-].[I-] | 0.0061 µM | 42 µM | 6885 | IC50 (Plasmodium berghei [3]): 50 nM
18 | c1cn(CCCCCCCCCCCn2ccnc2)cn1 | 1.9 µM | 20 µM | 11 | –
19 | Cl.Cl.c1cn(CCCCCCCCCCCCCCCn2ccnc2)cn1 | 0.93 µM | 2.8 µM | 3 | –
20 | C[n+]1ccn(CCCCCCCCCCCCCCCCn2cc[n+](C)c2)c1.[I-].[I-] | 0.0005 µM | 2.7 µM | 5400 | –
21 | Cl.Cl.c1cn(CCCCCCCCCCCCn2ccnc2)cn1 | 4.1 µM | 1.4 µM | 0.3 | –

Row | Compound | IC50 (Plasmodium falciparum [1]) | IC50 (CHO) | Ratio IC50 [2] | also measured
22 | CCN(CC)CCCC(C)Nc1ccnc2cc(Cl)ccc12 (stereo unspecified) | – | – | – | Activity (Plasmodium falciparum [6]): Active; inhibition (Plasmodium falciparum [7]): Active
23 | C[n+]1ccn(CCCCCCCCn2cc[n+](C)c2)c1.[I-].[I-] | 4.7 µM | – | 96 | –
24 | Cl.Cl.c1cn(CCCCCCCCCCn2ccnc2)cn1 | 9.2 µM | 15 µM | 1.6 | –
25 | C[n+]1ccn(Cc2ccc(-c3ccc(Cn4cc[n+](C)c4)cc3)cc2)c1.[I-].[I-] | 0.18 µM | – | 694 | –
26 | C[n+]1ccn(-c2ccc(-n3cc[n+](C)c3)cc2)c1.[I-].[I-] | 11.2 µM | – | 28 | –
27 | C[n+]1ccn(CCCCCCCCCCCCCCn2cc[n+](C)c2)c1.[I-].[I-] | 0.0032 µM | 11 µM | 3438 | –
28 | O=C(Cn1cc[n+](CC(=O)c2ccc(Cl)cc2)c1)c1ccc(Cl)cc1 | – | – | – | inhibition (Plasmodium falciparum [4]): inactive; IC50 (Plasmodium berghei [3]): 4200 nM; inhibition (Plasmodium falciparum [5]): Active
29 | C[n+]1cnn(CCCCCCCCCCCCn2c[n+](C)cn2)c1.[I-].[I-] | 0.008 µM | 52 µM | 6500 | Activity (Plasmodium falciparum [8]): inactive; Activity (Plasmodium falciparum [9]): Active; inhibition (Plasmodium falciparum [4]): inactive; Activity (Plasmodium berghei [10]): Active; inhibition (Plasmodium falciparum [5]): Active; Activity (Plasmodium berghei [11]): 50%; Activity (Plasmodium berghei [12]): 75%
30 | C[n+]1ccn(CCCCCCCCCCCCCCCCCCn2cc[n+](C)c2)c1.[I-].[I-] | 0.0009 µM | 1.4 µM | 1556 | –
31 | c1cn(-c2ccc(-c3ccc(-n4ccnc4)cc3)cc2)cn1 | 3.1 µM | 27 µM | 9 | –
32 | Cl.Cl.c1cn(CCCCCCn2ccnc2)cn1 | 90 µM | 899 µM | 10 | –
33 | O=S(=O)(O)OC[C@H]1O[C@@H]2O[C@H]3[C@H](O)[C@@H](O)[C@@H](O[C@H]4[C@H](O)[C@@H](O)[C@@H](O[C@H]5[C@H](O)[C@@H](O)[C@@H](O[C@H]6[C@H](O)[C@@H](O)[C@@H](O[C@H]7[C@H](O)[C@@H](O)[C@@H](O[C@H]8[C@H](O)[C@@H](O)[C@@H](O[C@H]1[C@H](O)[C@H]2O)O[C@@H]8COS(=O)(=O)O)O[C@@H]7COS(=O)(=O)O)O[C@@H]6COS(=O)(=O)O)O[C@@H]5COS(=O)(=O)O)O[C@@H]4COS(=O)(=O)O)O[C@@H]3COS(=O)(=O)O | – | – | – | Activity (Plasmodium falciparum [6]): Active; inhibition (Plasmodium falciparum [13]): Active
34 | [Br-].[Br-].c1ccc(C[n+]2ccn(-c3ccc(-c4ccc(-n5cc[n+](Cc6ccccc6)c5)cc4)cc3)c2)cc1 | 0.022 µM | 12.1 µM | 550 | –
35 | C[n+]1ccn(CCCCCCCCCCCCCn2cc[n+](C)c2)c1.[I-].[I-] | 0.007 µM | 51 µM | 7286 | Activity (Plasmodium berghei [14]): Active
36 | c1cn(CCCCCCCCCCCCCCCCn2ccnc2)cn1 | 0.65 µM | 1.3 µM | 2 | –
37 | c1cn(-c2ccc(-n3ccnc3)cc2)cn1 | 93 µM | 1110 µM | 12 | –
38 | C[n+]1cn(-c2ccc(-c3ccc(-n4c[n+](C)c5ccccc54)cc3)cc2)c2ccccc21.[I-].[I-] | 0.07 µM | 98 µM | 1400 | –
39 | O=[N+]([O-])c1ccc(C[n+]2ccn(-c3ccc(-c4ccc(-n5cc[n+](Cc6ccc([N+](=O)[O-])cc6)c5)cc4)cc3)c2)cc1.[Br-].[Br-] | 0.023 µM | 14 µM | 609 | –
40 | C[n+]1ccn(CCCCn2cc[n+](C)c2)c1.[I-].[I-] | 67 µM | – | 1.8 | –
41 | Cl.Cl.c1cn(CCCCCCCCn2ccnc2)cn1 | 6 µM | 140 µM | 23 | –
42 | Cl.Cl.c1cn(CCCCCCCCCCCCCn2ccnc2)cn1 | 0.56 µM | 3 µM | 5.4 | –
